Reference: ChEMBL document CHEMBL1156144, “Biaryl ethers as novel non-nucleoside reverse transcriptase inhibitors with improved potency against key mutant viruses” (J Med Chem, 2009)

What was measured:
[1] = tested on: Rattus norvegicus; test: AUC in Sprague-Dawley rat at 10 mg/kg, po; type: ADME, organism-based, Plasma; parameters: dose 10 mg/kg, route oral; conditions: in vivo
[2] = tested on: Human immunodeficiency virus; test: Antiviral activity against HIV with reverse transcriptase Y181C mutant assessed as inhibition of viral replication; type: functional, organism-based; conditions: Human immunodeficiency virus 1
[3] = Oral bioavailability in Beagle dog at 1 mg/kg; type: ADME, organism-based, Canis lupus familiaris; conditions: in vivo
[4] = tested on: Human immunodeficiency virus; test: Antiviral activity against HIV with reverse transcriptase K103N mutant assessed as inhibition of viral replication; type: functional, organism-based; conditions: Human immunodeficiency virus 1
[5] = Plasma concentration in rat at 100 mg/kg, po after 24 hrs; type: ADME, organism-based; parameters: dose 100 mg/kg, route oral
[6] = tested on: Human immunodeficiency virus; test: Antiviral activity against HIV with reverse transcriptase V106A/G190A/F227L mutant assessed as inhibition of viral replication; type: functional, organism-based; conditions: Human immunodeficiency virus 1
[7] = tested on: Human immunodeficiency virus; test: Antiviral activity against HIV with reverse transcriptase K103N/G190A double mutant assessed as inhibition of viral replication; type: functional, organism-based; conditions: Human immunodeficiency virus 1
[8] = tested on: Human immunodeficiency virus; test: Antiviral activity against HIV with reverse transcriptase Y181C mutant infected in human MT2 cells assessed as inhibition of viral replication measuring p24 level after 3 days in presence of 10% fetal bovine serum; type: functional; conditions: Human immunodeficiency virus 1, MT2, Serum, 72 h; read-out: CIC95
Outline: (§1)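 Multiple-cycle replication (Spread) assay in MT2 cells with H9IIIB-background mutant virus. Cells were infected overnight at moi ≈ 0.01 without compound, washed, then cultured 3 days across a range of compound concentrations in medium with 10% FBS. p24 was measured in supernatants. CIC95 is the lowest concentration inhibiting replication by ≥95%, reported as the geometric mean of ≥2 determinations.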

[9] = tested on: Human immunodeficiency virus; test: Antiviral activity against HIV with reverse transcriptase CNDO mutant assessed as inhibition of viral replication; type: functional, organism-based; conditions: Human immunodeficiency virus 1
[10] = target: Cytochrome P450 3A4 (Homo sapiens, UniProt P08684); test: Inhibition of CYP3A4; type: ADME
Sequence of Cytochrome P450 3A4 (P08684 whole entry): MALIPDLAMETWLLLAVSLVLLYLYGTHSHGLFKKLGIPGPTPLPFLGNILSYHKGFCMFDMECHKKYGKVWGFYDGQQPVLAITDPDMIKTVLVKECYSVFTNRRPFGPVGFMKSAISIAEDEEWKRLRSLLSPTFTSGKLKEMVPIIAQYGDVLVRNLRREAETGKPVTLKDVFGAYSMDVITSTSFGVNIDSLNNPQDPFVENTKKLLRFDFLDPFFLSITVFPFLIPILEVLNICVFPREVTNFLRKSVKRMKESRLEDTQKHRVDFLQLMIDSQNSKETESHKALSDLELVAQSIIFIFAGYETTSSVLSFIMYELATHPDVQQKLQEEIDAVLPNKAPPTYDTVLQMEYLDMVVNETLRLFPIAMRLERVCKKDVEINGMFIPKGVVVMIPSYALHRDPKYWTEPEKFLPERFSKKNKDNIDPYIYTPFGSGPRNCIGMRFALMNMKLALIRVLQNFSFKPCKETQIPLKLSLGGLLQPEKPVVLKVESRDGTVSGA

[11] = tested on: Human immunodeficiency virus; test: Antiviral activity against HIV with reverse transcriptase G190S mutant assessed as inhibition of viral replication; type: functional, organism-based; conditions: Human immunodeficiency virus 1
[12] = tested on: Human immunodeficiency virus; test: Antiviral activity against wild type HIV H9-3B infected in human MT2 cells assessed as inhibition of viral replication measuring p24 level after 3 days in presence of 50% normal human serum; type: functional; conditions: Human immunodeficiency virus 1, H9-3B, 72 h, read-out: CIC95
Outline: (§2)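 Multiple-cycle spread assay in MT2 cells with wild-type H9IIIB virus. Cells were infected overnight at moi ≈ 0.01 without compound, washed, then cultured 3 days across varying compound concentrations in RPMI 1640 with 10% FBS or 50% NHS. p24 was measured in supernatants. CIC95 is the lowest concentration inhibiting replication ≥95%, as the geometric mean of ≥2 determinations.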

[13] = tested on: Human immunodeficiency virus; test: Antiviral activity against HIV with reverse transcriptase K101E/G190A double mutant assessed as inhibition of viral replication; type: functional, organism-based; conditions: Human immunodeficiency virus 1
[14] = Inhibition of RNA-dependent DNA polymerase activity of wild type HIV reverse transcriptase assessed as BrdU incorporation by standard ECL assay; parameters: species or system Human immunodeficiency virus
Outline: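 Purified recombinant wild-type RT polymerase activity was measured using a 500-nt heteropolymeric RNA template and a biotinylated DNA primer. BrdU incorporation was detected with a ruthenylated anti-BrdU antibody by electrochemiluminescence. Ki is the geometric mean of at least two determinations, each within 25% of the mean.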

[15] = tested on: Canis familiaris; test: Cardiotoxicity in conscious cardiovascular dog assessed as electrocardiogram at 10 mg/kg, iv; type: toxicity, organism-based, Canis lupus familiaris, Heart; parameters: dose 10 mg/kg, route intravenous; conditions: in vivo
[16] = tested on: Canis familiaris; test: Cardiotoxicity in conscious cardiovascular dog assessed as mean arterial pressure at 10 mg/kg, iv; type: toxicity, organism-based, Canis lupus familiaris, Heart; parameters: dose 10 mg/kg, route intravenous; conditions: in vivo
[17] = Volume of distribution in rhesus monkey at 1 mg/kg, iv; type: ADME, organism-based, Macaca mulatta; parameters: dose 1 mg/kg, route intravenous; conditions: in vivo
[18] = tested on: Human immunodeficiency virus; test: Antiviral activity against wild type HIV H9-3B infected in human MT2 cells assessed as inhibition of viral replication measuring p24 level after 3 days in presence of 10% fetal bovine serum; type: functional; conditions: Human immunodeficiency virus 1, MT2, Serum; read-out: CIC95; outline: as §2
[19] = Oral bioavailability in rhesus monkey at 5 mg/kg; conditions: in vivo
[20] = tested on: Human immunodeficiency virus; test: Antiviral activity against HIV with reverse transcriptase K103N/Y181C double mutant infected in human MT2 cells assessed as inhibition of viral replication measuring p24 level after 3 days in presence of 10% fetal bovine serum; type: functional; conditions: Human immunodeficiency virus 1, MT2, Serum, 72 h; read-out: CIC95; outline: as §1
[21] = tested on: Human immunodeficiency virus; test: Antiviral activity against HIV with reverse transcriptase MDRC4 mutant assessed as inhibition of viral replication; type: functional, organism-based; conditions: Human immunodeficiency virus 1
[22] = tested on: Rhesus monkey; test: AUC in rhesus monkey at 5 mg/kg, po; type: ADME, organism-based, Macaca mulatta, Plasma; parameters: dose 5 mg/kg, route oral; conditions: in vivo
[23] = tested on: Human immunodeficiency virus; test: Antiviral activity against HIV with reverse transcriptase L100I/K103N double mutant assessed as inhibition of viral replication; type: functional, organism-based; conditions: Human immunodeficiency virus 1
[24] = Clearance in Sprague-Dawley rat at 2 mg/kg, iv; type: ADME, organism-based; parameters: dose 2 mg/kg, route intravenous; conditions: in vivo
[25] = tested on: Human immunodeficiency virus; test: Antiviral activity against HIV with reverse transcriptase K101E/Y181C/G190A mutant assessed as inhibition of viral replication; type: functional, organism-based; conditions: Human immunodeficiency virus 1
[26] = Half life in rhesus monkey at 1 mg/kg, iv; type: ADME, organism-based, Macaca mulatta; parameters: dose 1 mg/kg, route intravenous; conditions: in vivo
[27] = tested on: Rattus norvegicus; test: AUC in Sprague-Dawley rat at 2 mg/kg, iv; type: ADME, organism-based, Plasma; parameters: dose 2 mg/kg, route intravenous; conditions: in vivo
[28] = Clearance in rhesus monkey at 1 mg/kg, iv; type: ADME, organism-based, Macaca mulatta; parameters: dose 1 mg/kg, route intravenous; conditions: in vivo
[29] = tested on: Human immunodeficiency virus; test: Antiviral activity against HIV with reverse transcriptase K103N/P225H double mutant assessed as inhibition of viral replication; type: functional, organism-based; conditions: Human immunodeficiency virus 1
[30] = Oral bioavailability in Sprague-Dawley rat at 10 mg/kg; type: ADME, organism-based; conditions: in vivo
[31] = Half life in Sprague-Dawley rat at 2 mg/kg, iv; type: ADME, organism-based; parameters: dose 2 mg/kg, route intravenous; conditions: in vivo
[32] = tested on: Human immunodeficiency virus; test: Antiviral activity against HIV with reverse transcriptase L100I mutant assessed as inhibition of viral replication; type: functional, organism-based; conditions: Human immunodeficiency virus 1
[33] = Volume of distribution in Sprague-Dawley rat at 2 mg/kg, iv; type: ADME, organism-based; parameters: dose 2 mg/kg, route intravenous; conditions: in vivo
[34] = Half life in Beagle dog at 0.5 mg/kg, iv; type: ADME, organism-based, Canis lupus familiaris; parameters: dose 0.5 mg/kg, route intravenous; conditions: in vivo
[35] = tested on: Canis familiaris; test: AUC in Beagle dog at 1 mg/kg, po; type: ADME, organism-based, Canis lupus familiaris, Plasma; parameters: dose 1 mg/kg, route oral; conditions: in vivo
[36] = target: Cytochrome P450 2D6 (Homo sapiens, UniProt P10635); test: Inhibition of CYP2D6; type: ADME
Sequence of Cytochrome P450 2D6 (P10635 whole entry): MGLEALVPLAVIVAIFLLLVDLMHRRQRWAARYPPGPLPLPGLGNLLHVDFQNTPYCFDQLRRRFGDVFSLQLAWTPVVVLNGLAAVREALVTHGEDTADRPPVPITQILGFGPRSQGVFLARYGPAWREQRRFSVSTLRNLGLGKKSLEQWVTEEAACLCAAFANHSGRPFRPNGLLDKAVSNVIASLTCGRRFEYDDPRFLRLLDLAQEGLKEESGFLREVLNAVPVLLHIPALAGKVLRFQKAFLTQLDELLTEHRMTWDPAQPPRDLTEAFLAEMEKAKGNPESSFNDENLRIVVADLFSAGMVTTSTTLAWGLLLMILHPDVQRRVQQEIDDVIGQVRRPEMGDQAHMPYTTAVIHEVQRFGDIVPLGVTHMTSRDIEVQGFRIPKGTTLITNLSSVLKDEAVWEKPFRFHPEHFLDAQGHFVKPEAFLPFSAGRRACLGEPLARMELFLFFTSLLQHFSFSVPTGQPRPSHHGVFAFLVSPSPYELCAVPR

[37] = Volume of distribution in Beagle dog at 0.5 mg/kg, iv; type: ADME, organism-based, Canis lupus familiaris; parameters: dose 0.5 mg/kg, route intravenous; conditions: in vivo
[38] = tested on: Human immunodeficiency virus; test: Antiviral activity against HIV with reverse transcriptase G190A mutant assessed as inhibition of viral replication; type: functional, organism-based; conditions: Human immunodeficiency virus 1
[39] = tested on: Canis familiaris; test: Cardiotoxicity in conscious cardiovascular dog assessed as heart rate at 10 mg/kg, iv; type: toxicity, organism-based, Canis lupus familiaris; parameters: dose 10 mg/kg, route intravenous; conditions: in vivo
[40] = tested on: Human immunodeficiency virus; test: Antiviral activity against HIV with reverse transcriptase Y188L mutant assessed as inhibition of viral replication; type: functional, organism-based; conditions: Human immunodeficiency virus 1
[41] = target: Human immunodeficiency virus type 1 reverse transcriptase (Human immunodeficiency virus 1, UniProt Q72547, K103N); test: Inhibition of RNA-dependent DNA polymerase activity of recombinant HIV reverse transcriptase K103N mutant assessed as BrdU incorporation by standard ECL assay
[42] = tested on: Human immunodeficiency virus; test: Antiviral activity against HIV with reverse transcriptase K103N/Y181C/G190A mutant assessed as inhibition of viral replication; type: functional, organism-based; conditions: Human immunodeficiency virus 1
[43] = tested on: Human immunodeficiency virus; test: Antiviral activity against HIV with reverse transcriptase K103N/Y181C double mutant assessed as inhibition of viral replication; type: functional, organism-based; conditions: Human immunodeficiency virus 1
[44] = tested on: Human immunodeficiency virus; test: Antiviral activity against HIV with reverse transcriptase Y181C/G190A double mutant assessed as inhibition of viral replication; type: functional, organism-based; conditions: Human immunodeficiency virus 1
[45] = tested on: Human immunodeficiency virus; test: Antiviral activity against HIV with reverse transcriptase K103N mutant infected in human MT2 cells assessed as inhibition of viral replication measuring p24 level after 3 days in presence of 10% fetal bovine serum; type: functional; conditions: Human immunodeficiency virus 1, MT2, Serum, 72 h; read-out: CIC95; outline: as §1
[46] = Clearance in Beagle dog at 0.5 mg/kg, iv; type: ADME, organism-based, Canis lupus familiaris; parameters: dose 0.5 mg/kg, route intravenous; conditions: in vivo

**Q.** Which results are given for `N#Cc1cc(Cl)cc(Oc2cc(OCc3n[nH]c4nc(N)ccc34)cc(F)c2Cl)c1`?
**A.** AUC [1]: 18 µM; IC50 [2]: 2.2 nM; bioavailability [3]: 63%; IC50 [4]: 3.3 nM; AUC at 24 h [5]: 180 µM·h; IC50 [6]: > 1000 nM; IC50 [7]: 9.6 nM; IC95 [8]: 14 nM; IC50 [9]: 1.1 nM; IC50 [10]: 4400 nM; IC50 [11]: 37.3 nM; IC95 [12]: 69 nM; IC50 [13]: 3.4 nM; Ki [14]: 0.1 nM; Activity [15]: Non-toxic; Activity [16]: Non-toxic; Vd [17]: 3.6 L/kg; IC95 [18]: 8 nM; bioavailability [19]: 13%; IC95 [20]: 62 nM; IC50 [21]: 6.4 nM; AUC [22]: 1.7 µM; IC50 [23]: 112 nM; clearance [24]: 10 mL/min/kg; IC50 [25]: 19.2 nM; half-life [26]: 4.2 h; AUC [27]: 7.4 µM; clearance [28]: 15 mL/min/kg; IC50 [29]: 3.3 nM; bioavailability [30]: 49%; half-life [31]: 4.6 h; IC50 [32]: 0.6 nM; Vd [33]: 3.5 L/kg; half-life [34]: 7 h; AUC [35]: 6 µM; IC50 [36]: 47400 nM; Vd [37]: 2.3 L/kg; IC50 [38]: 2 nM; Activity [39]: Non-toxic; IC50 [40]: 326 nM; Ki [41]: 0.4 nM; IC50 [42]: 84.3 nM; IC50 [43]: 184 nM; IC50 [44]: 4.3 nM; IC95 [45]: 18 nM; clearance [46]: 4 mL/min/kg
